{
  "source": "ChEMBL document CHEMBL3853270",
  "about": "“Influence of Birch Bark Triterpenes on Keratinocytes and Fibroblasts from Diabetic and Nondiabetic Donors” (2016)",
  "type_in_all_cases": "functional",
  "key": {"Fibroblast [1]": {"test_system": "Fibroblast", "test": "Effect on adhesion molecules related gene expression in diabetic adult human primary fibroblasts assessed as ICAM1 mRNA levels at 1.96 uM after 6 hrs by qPCR analysis", "method_in_brief": "(§1)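 Dermal fibroblasts from nondiabetic adult and diabetic adult donors, exposed for 6 h at 1.96 or 9.81 μM. ICAM-1 and VCAM-1 mRNA measured by standard qRT-PCR, n = 3. Fold change versus 0.1% DMSO control, SD, one-way ANOVA with Bonferroni post-test.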"}, "[2]": {"test": "Effect on wound healing activity in non-diabetic adult human primary fibroblasts assessed as upregulation of MIF protein levels at 1.96 uM after 24 hrs by bead-based suspension array analysis", "settings": "Fibroblast"}, "Fibroblast [3]": {"test_system": "Fibroblast", "test": "Effect on actin cytoskeleton in human non-diabetic primary fibroblasts assessed as formation of thin elongated cellular body at 10 nM after 2 hrs in presence of p-38 MAPK inhibitor LN 950 by rhodamine phalloidin-staining based fluorescence microscopic analysis", "method_in_brief": "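Subconfluent cells on glass coverslips, collagen type I coated for fibroblasts; keratinocytes starved 2 days before stimulation. Exposure 2 h, then rhodamine-phalloidin staining (1:25 in PBS) and fluorescence microscopy. Controls were DMSO as solvent and PDGF (fibroblasts) or CNF1 (keratinocytes). Where used, p38-MAPK inhibitor LN 950 (100 nM) was added 30 min beforehand.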"}, "Keratinocyte [4]": {"test_system": "Keratinocyte", "test": "Effect on pro-inflammatory related gene expression in non-diabetic adult human primary keratinocytes assessed as IL1R1 mRNA levels at 1.96 uM after 6 hrs by qPCR analysis"}, "Fibroblast [5]": {"test_system": "Fibroblast", "test": "Effect on adhesion molecules related gene expression in non-diabetic adult human primary fibroblasts assessed as ICAM1 mRNA levels at 9.81 uM after 6 hrs by qPCR analysis", "method_in_brief": "as §1"}, "[6]": {"test": "Effect on wound healing activity in diabetic adult human primary keratinocytes assessed as upregulation of IL1RA protein levels at 1.96 uM after 24 hrs by bead-based suspension array analysis", "settings": "Keratinocyte"}, "Keratinocyte [7]": {"test_system": "Keratinocyte", "test": "Effect on antioxidant related gene expression in non-diabetic young human primary keratinocytes assessed as SOD2 mRNA levels at 1.96 uM after 6 hrs by qPCR analysis"}, "Fibroblast [8]": {"test_system": "Fibroblast", "test": "Effect on chemokines related gene expression in non-diabetic adult human primary fibroblasts assessed as IL8 mRNA levels at 9.81 uM after 6 hrs by qPCR analysis"}, "Keratinocyte [9]": {"test_system": "Keratinocyte", "test": "Effect on antioxidant related gene expression in non-diabetic adult human primary keratinocytes assessed as SOD2 mRNA levels at 1.96 uM after 6 hrs by qPCR analysis"}, "Keratinocyte [10]": {"test_system": "Keratinocyte", "test": "Effect on cellular connection related gene expression in non-diabetic young human primary keratinocytes assessed as GJB2 mRNA levels at 1.96 uM after 6 hrs by qPCR analysis"}, "[11]": {"test": "Effect on wound healing activity in non-diabetic adult human primary keratinocytes assessed as upregulation of MIF protein levels at 1.96 uM after 24 hrs by bead-based suspension array analysis", "settings": "Keratinocyte"}, "Keratinocyte [12]": {"test_system": "Keratinocyte", "test": "Effect on growth factor related gene expression in non-diabetic young human primary keratinocytes assessed as VEGFA mRNA levels at 9.81 uM after 6 hrs by qPCR analysis", "method_in_brief": "(§2)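 Primary human keratinocytes (nondiabetic young or adult, diabetic adult donors) were exposed to compound for 6 h, with 0.1% DMSO as solvent control. Total RNA came from 400 000 cells per sample and was assayed on a Fluidigm Biomark high-throughput qPCR chip. Results are fold change vs solvent control, from 2−4 independent experiments on two donors per group, with SD. Groups were compared by one-way ANOVA with Bonferroni post-test.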"}, "Fibroblast [13]": {"test_system": "Fibroblast", "test": "Effect on growth factor related gene expression in non-diabetic adult human primary fibroblasts assessed as GDF15 mRNA levels at 9.81 uM after 6 hrs by qPCR analysis", "method_in_brief": "(§3)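 Primary human dermal fibroblasts (young or adult nondiabetic, adult diabetic donor) were treated for 6 h against a 0.1% DMSO solvent control. RNA from 320 000 cells per sample was measured by Fluidigm Biomark high-throughput qPCR. Values are fold change relative to solvent control, from four independent experiments, with SD. One-way ANOVA with Bonferroni post-test was applied.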"}, "Keratinocyte [14]": {"test_system": "Keratinocyte", "test": "Effect on growth factor related gene expression in non-diabetic adult human primary keratinocytes assessed as PDGFB mRNA levels at 1.96 uM after 6 hrs by qPCR analysis", "method_in_brief": "as §2"}, "Fibroblast [15]": {"test_system": "Fibroblast", "test": "Effect on antiinflammatory related gene expression in non-diabetic adult human primary fibroblasts assessed as NFKBIA mRNA levels at 1.96 uM after 6 hrs by qPCR analysis", "method_in_brief": "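Primary dermal fibroblasts from one nondiabetic young, one nondiabetic adult and one diabetic adult donor; 320 000 cells per sample, 6 h at 1.96 or 9.81 μM. RNA measured on a high-throughput qPCR chip. Fold change versus 0.1% DMSO control, four independent experiments, SD, one-way ANOVA with Bonferroni post-test.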"}, "Keratinocyte [16]": {"test_system": "Keratinocyte", "test": "Effect on antioxidant related gene expression in non-diabetic adult human primary keratinocytes assessed as SOD2 mRNA levels at 9.81 uM after 6 hrs by qPCR analysis"}, "Fibroblast [17]": {"test_system": "Fibroblast", "test": "Effect on chemokines related gene expression in non-diabetic young human primary fibroblasts assessed as CCL2 mRNA levels at 9.81 uM after 6 hrs by qPCR analysis", "method_in_brief": "as §3"}, "Keratinocyte [18]": {"test_system": "Keratinocyte", "test": "Effect on cellular connection related gene expression in non-diabetic adult human primary keratinocytes assessed as CLDN4 mRNA levels at 9.81 uM after 6 hrs by qPCR analysis"}, "Keratinocyte [19]": {"test_system": "Keratinocyte", "test": "Effect on pro-inflammatory related gene expression in diabetic adult human primary keratinocytes assessed as IL1R1 mRNA levels at 9.81 uM after 6 hrs by qPCR analysis"}, "Fibroblast [20]": {"test_system": "Fibroblast", "test": "Effect on growth factor related gene expression in diabetic adult human primary fibroblasts assessed as GDF15 mRNA levels at 1.96 uM after 6 hrs by qPCR analysis", "method_in_brief": "as §3"}, "Keratinocyte [21]": {"test_system": "Keratinocyte", "test": "Effect on pro-inflammatory related gene expression in non-diabetic young human primary keratinocytes assessed as TNF mRNA levels at 9.81 uM after 6 hrs by qPCR analysis"}, "Fibroblast [22]": {"test_system": "Fibroblast", "test": "Effect on transcription factor related gene expression in non-diabetic adult human primary fibroblasts assessed as JUN mRNA levels at 1.96 uM after 6 hrs by qPCR analysis"}, "[23]": {"test": "Effect on wound healing activity in non-diabetic adult human primary fibroblasts assessed as upregulation of RANTES protein levels at 1.96 uM after 24 hrs by bead-based suspension array analysis", "settings": "Fibroblast"}, "Fibroblast [24]": {"test_system": "Fibroblast", "test": "Effect on transcription factor related gene expression in non-diabetic adult human primary fibroblasts assessed as JUN mRNA levels at 9.81 uM after 6 hrs by qPCR analysis"}, "Keratinocyte [25]": {"test_system": "Keratinocyte", "test": "Effect on cellular connection related gene expression in non-diabetic adult human primary keratinocytes assessed as GJB2 mRNA levels at 9.81 uM after 6 hrs by qPCR analysis"}, "Fibroblast [26]": {"test_system": "Fibroblast", "test": "Effect on pro-inflammatory related gene expression in diabetic adult human primary fibroblasts assessed as IL1B mRNA levels at 9.81 uM after 6 hrs by qPCR analysis", "method_in_brief": "as §3"}, "Keratinocyte [27]": {"test_system": "Keratinocyte", "test": "Effect on chemokines related gene expression in non-diabetic young human primary keratinocytes assessed as IL8 mRNA levels at 9.81 uM after 6 hrs by qPCR analysis", "method_in_brief": "as §2"}, "Fibroblast [28]": {"test_system": "Fibroblast", "test": "Effect on adhesion molecules related gene expression in non-diabetic adult human primary fibroblasts assessed as ICAM1 mRNA levels at 1.96 uM after 6 hrs by qPCR analysis", "method_in_brief": "as §1"}},
  "note": "Activity calls are given as the source filed them. The rule behind the calls is not given here.",
  "data": [
    {"smiles": "C=C(C)[C@@H]1CC[C@]2(CO)CC[C@]3(C)[C@H](CC[C@@H]4[C@@]5(C)CC[C@H](O)C(C)(C)[C@@H]5CC[C@]43C)[C@@H]12", "note": "[BETULIN]", "values": [
      {"measurement": "fold change (FC)", "setting": "Fibroblast [1]", "value": 6.3},
      {"measurement": "Activity", "setting": "[2]", "value": "Active"},
      {"measurement": "Activity", "setting": "Fibroblast [3]", "value": "Active"},
      {"measurement": "fold change (FC)", "setting": "Keratinocyte [4]", "value": 0.7},
      {"measurement": "fold change (FC)", "setting": "Fibroblast [5]", "value": 152},
      {"measurement": "Activity", "setting": "[6]", "value": "Active"},
      {"measurement": "fold change (FC)", "setting": "Keratinocyte [7]", "value": 1.3},
      {"measurement": "fold change (FC)", "setting": "Fibroblast [8]", "value": 991},
      {"measurement": "fold change (FC)", "setting": "Keratinocyte [9]", "value": 1.3},
      {"measurement": "fold change (FC)", "setting": "Keratinocyte [10]", "value": 0.8},
      {"measurement": "Activity", "setting": "[11]", "value": "Active"},
      {"measurement": "fold change (FC)", "setting": "Keratinocyte [12]", "value": 1.4},
      {"measurement": "fold change (FC)", "setting": "Fibroblast [13]", "value": 3.2},
      {"measurement": "fold change (FC)", "setting": "Keratinocyte [14]", "value": 0.8},
      {"measurement": "fold change (FC)", "setting": "Fibroblast [15]", "value": 7.5},
      {"measurement": "fold change (FC)", "setting": "Keratinocyte [16]", "value": 1.6},
      {"measurement": "fold change (FC)", "setting": "Fibroblast [17]", "value": 4.3},
      {"measurement": "fold change (FC)", "setting": "Keratinocyte [18]", "value": 1.5},
      {"measurement": "fold change (FC)", "setting": "Keratinocyte [19]", "value": 0.9},
      {"measurement": "fold change (FC)", "setting": "Fibroblast [20]", "value": 2.4},
      {"measurement": "fold change (FC)", "setting": "Keratinocyte [21]", "value": 6},
      {"measurement": "fold change (FC)", "setting": "Fibroblast [22]", "value": 1.9},
      {"measurement": "Activity", "setting": "[23]", "value": "Active"},
      {"measurement": "fold change (FC)", "setting": "Fibroblast [24]", "value": 3.1},
      {"measurement": "fold change (FC)", "setting": "Keratinocyte [25]", "value": 0.8},
      {"measurement": "fold change (FC)", "setting": "Fibroblast [26]", "value": 2.9},
      {"measurement": "fold change (FC)", "setting": "Keratinocyte [27]", "value": 21.8},
      {"measurement": "fold change (FC)", "setting": "Fibroblast [28]", "value": 144}
    ]}
  ]
}
